Source: article PMC6832743 (ACS nano, 2019)

Key:
[1] = test system: Mouse bone marrow-derived dendritic cells (BMDCs); assay: BMDC activation; format: cell-based; conditions: 6 h incubation + 18 h fresh medium, flow cytometry
Method in brief: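 Immature mouse bone marrow-derived DCs plated at 2 × 10^6 cells per well and held overnight. Cells exposed for 6 h to free adjuvant, free photosensitizer or adjuvant/photosensitizer-loaded mesoporous silica nanoparticles. Medium then replaced and incubation continued for 18 h. Cells harvested, stained with fluorophore-labelled anti-CD40, anti-CD80 and anti-CD86, and analysed by flow cytometry, gating live intact cells only.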

[2] = test system: Mouse bone marrow-derived dendritic cells (BMDCs); assay: BMDC cytokine secretion; format: cell-based; conditions: 6 h incubation + 18 h fresh medium, ELISA
Method in brief: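 Immature mouse bone marrow-derived DCs plated at 2 × 10^6 cells per well and held overnight. Cells exposed for 6 h to free adjuvant, free photosensitizer or loaded mesoporous silica nanoparticles. Medium exchanged for fresh medium and incubation continued for 18 h. Culture medium then collected and IL-12p70 and TNF-α measured with ELISA kits.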

[3] = UV-vis absorption / aqueous solubility of Ce6; format: physicochemical; conditions: Ce6 diluted in PBS; ~660 nm absorption peak absent

| aqueous solubility [3] | Molecule | DC maturation (expression levels of CD40, CD80, CD86) [1] | secretion of IL-12p70 and TNF-α [2] |
| --- | --- | --- | --- |
| poor aqueous solubility | C=Cc1c(C)c2cc3nc(c(CC(=O)O)c4[nH]c(cc5nc(cc1[nH]2)C(C)=C5CC)c(C)c4C(=O)O)[C@@H](CCC(=O)O)[C@@H]3C [Ce6, chlorin e6] | no obvious signs of DC maturation | did not secrete any detectable levels |
| – | CSSASMTNMELM [Adpgk] | no obvious signs of DC maturation | did not secrete any detectable levels |
